What is called IC50 is the concentration that gives 50% inhibition. High values mean lower potency, low ones higher potency. Usually half-life stands for how long it takes for the measured level to halve. High values mean slow loss, low ones fast loss. The inhibition is how much of the control response was suppressed. Read a high inhibition as a strong effect.

The values below come from ChEMBL document CHEMBL3769304, “Potent α-amino-β-lactam carbamic acid ester as NAAA inhibitors. Synthesis and structure-activity relationship (SAR) studies” (Eur J Med Chem, 2016).

Series [1] concerns the target T1, N-acylethanolamine-hydrolyzing acid amidase (Homo sapiens, UniProt Q02083).
T1 sequence (Q02083 whole entry): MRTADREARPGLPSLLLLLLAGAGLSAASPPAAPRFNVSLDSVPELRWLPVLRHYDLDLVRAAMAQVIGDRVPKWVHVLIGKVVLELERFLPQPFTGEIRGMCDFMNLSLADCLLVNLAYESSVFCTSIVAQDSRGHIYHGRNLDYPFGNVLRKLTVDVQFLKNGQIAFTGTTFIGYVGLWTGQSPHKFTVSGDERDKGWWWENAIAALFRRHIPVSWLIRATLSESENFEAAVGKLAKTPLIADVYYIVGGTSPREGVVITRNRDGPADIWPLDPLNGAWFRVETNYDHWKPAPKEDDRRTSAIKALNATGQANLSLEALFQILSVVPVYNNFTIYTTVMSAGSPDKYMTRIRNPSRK
As to the kind of experiment: Inhibition of human NAAA expressed in HEK293 cells preincubated for 10 mins followed by N-(4-methyl-2-oxo-chromen-7-yl)-hexadecanamide substrate addition for 50 mins by microplate reader analysis.

Series [2] deals with T1, N-acylethanolamine-hydrolyzing acid amidase. Briefly: Inhibition of human NAAA expressed in HEK293 cells preincubated for 10 mins followed by N-(4-methyl-2-oxo-chromen-7-yl)-hexadecanamide substrate addition for 50 mins by fluorescence assay. The format is cell-based.
Series [3] in a line: Kinetic solubility of the compound in PBS at pH 7.4 after 24 hrs by UPLC/MS analysis. The format is physicochemical. Particulars: read-out: Kinetic_solubility. Put shortly: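 Kinetic solubility measured in PBS, pH 7.4; mean of three or more determinations.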
Series [4] in a line: Half life in mouse plasma after 2 hrs by LC/MS-MS analysis. The format is ADME, cell-free.
A short description of series [5]: Half life in rat plasma after 2 hrs by LC/MS-MS analysis. The format is ADME, cell-free.
In series [6] the target is T2, Fatty-acid amide hydrolase 1 (Homo sapiens) (UniProt O00519).
T2 sequence (whole entry): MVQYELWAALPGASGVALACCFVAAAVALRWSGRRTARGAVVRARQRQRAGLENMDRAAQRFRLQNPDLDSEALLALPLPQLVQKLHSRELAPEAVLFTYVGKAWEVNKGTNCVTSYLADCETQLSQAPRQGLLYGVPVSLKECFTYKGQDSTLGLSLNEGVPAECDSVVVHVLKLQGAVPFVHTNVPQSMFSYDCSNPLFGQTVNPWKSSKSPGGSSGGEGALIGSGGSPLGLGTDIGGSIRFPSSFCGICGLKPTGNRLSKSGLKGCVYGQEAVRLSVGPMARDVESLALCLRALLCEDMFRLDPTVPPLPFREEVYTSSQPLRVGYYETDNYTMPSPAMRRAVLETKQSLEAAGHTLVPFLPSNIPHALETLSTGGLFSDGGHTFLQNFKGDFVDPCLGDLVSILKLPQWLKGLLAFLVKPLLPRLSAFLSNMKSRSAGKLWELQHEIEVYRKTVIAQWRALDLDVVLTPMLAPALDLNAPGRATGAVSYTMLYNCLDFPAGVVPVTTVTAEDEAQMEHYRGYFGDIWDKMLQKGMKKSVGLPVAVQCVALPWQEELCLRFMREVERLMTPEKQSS
As to the kind of experiment: Inhibition of human FAAH at 10 uM by fluorescence assay. Put shortly:
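Enzyme source: membrane pellet (105,000 × g, re-suspended in PBS) from HEK293 cells stably transfected with h-FAAH-1; fluorogenic read-out; percent inhibition at 10 µM from two determinations.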

Series [7] can be described thus: Half life in mouse liver microsomes preincubated for 15 mins followed by NADPH addition measured after 1 hr by LC/MS-MS analysis. The format is ADME. A general note: Liver microsomes are a subcellular fraction often used to study metabolism.
The species named for a further series is Homo sapiens. Briefly: Selectivity ratio of IC50 for human acid ceramidase to IC50 for recombinant human NAAA.
The target in another series is T3, Acid ceramidase (Homo sapiens, UniProt Q13510).
T3 sequence (Q13510 whole entry): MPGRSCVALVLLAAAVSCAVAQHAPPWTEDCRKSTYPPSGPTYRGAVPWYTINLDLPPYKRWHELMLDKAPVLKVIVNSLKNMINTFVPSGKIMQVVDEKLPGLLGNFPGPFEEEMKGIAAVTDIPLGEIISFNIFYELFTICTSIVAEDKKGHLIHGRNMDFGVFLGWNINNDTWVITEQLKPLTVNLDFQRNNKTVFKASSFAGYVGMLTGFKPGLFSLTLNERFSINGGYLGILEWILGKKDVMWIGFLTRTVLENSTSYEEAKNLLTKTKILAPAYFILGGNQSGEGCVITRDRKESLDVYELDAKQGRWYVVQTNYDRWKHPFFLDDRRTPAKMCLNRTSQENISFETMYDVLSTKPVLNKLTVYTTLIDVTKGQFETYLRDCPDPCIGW
As to the kind of experiment: Inhibition of human acid ceramidase by UPLC/MS analysis.

Series [8] can be described thus: Half life in rat liver microsomes preincubated for 15 mins followed by NADPH addition measured after 1 hr by LC/MS-MS analysis. It is filed as ADME.

SMILES strings stand for the structures. ≈ marks a conversion by molar mass, not a printed value.

For `CCCCCCCCC(=O)N[C@H]1CNC1=O`, the IC50 in series [1] is 340 nM. This lies in the sub-micromolar range.
In the case of `O=C(N[C@H]1CNC1=O)OCCCCc1ccc(C(F)(F)F)cc1`, the IC50 in series [2] was 73 nM.
Turning to `O=C(N[C@H]1CNC1=O)OCCCOC1CCCCC1`, half-maximal inhibition in series [2] (IC50) required 2670 nM.
`O=C(N[C@H]1CNC1=O)OCCCCC1CCC(F)(F)CC1`: the solubility kinetic at 24 h in series [3] is > 250 µM. The half-life in series [4] stood at 33 min; in series [5], 7 min; in series [7], 34 min; in series [8], 10 min. In series [6], the inhibition was < 10%. For the same compound, in the series listed under Homo sapiens, the Ratio IC50 is 140. At Acid ceramidase, the IC50 stood at 10500 nM.
As for `CCCCc1ccc(COC(=O)N[C@H]2CNC2=O)cc1`, in series [3], the solubility kinetic at 24 h was 83 µM (≈ 22.9 µg/mL). Further, the half-life is 29 min in [4], > 120 min in [5], < 5 min in [7] and < 5 min in series [8]. Also, in series [6], the inhibition was < 10%. Besides, the Ratio IC50 in the series listed under Homo sapiens is 55. Also, half-maximal inhibition on Acid ceramidase (IC50) required 390 nM.
`O=C(N[C@H]1CNC1=O)OCCCCC1CCCCC1`: in series [3], the solubility kinetic at 24 h came out at 144 µM (≈ 38.6 µg/mL). For the same compound, the half-life in series [4] is 41 min; in [5], 12 min; in series [7] it was < 5 min; in series [8], < 5 min. In addition, the inhibition in [6] is < 10%. On Acid ceramidase, the IC50 worked out at 6270 nM.
Compound `Cc1ccc(COC(=O)N[C@H]2CNC2=O)cc1` came in with an IC50 in [2] of 1040 nM.
Regarding `O=C(N[C@H]1CNC1=O)OCc1ccc2c(c1)OC(F)(F)O2`, in series [3], the solubility kinetic at 24 h is > 250 µM. The half-life in series [4] was 25 min; in series [5] it was > 120 min; in series [7], 30 min; in series [8] it was 40 min. In addition, the inhibition in series [6] is < 10%. Besides, the Ratio IC50 in the series listed under Homo sapiens was 365. The IC50 at Acid ceramidase is 8090 nM.
Compound `COc1ccc(CCCCOC(=O)N[C@H]2CNC2=O)cc1` registered an IC50 in series [2] of 520 nM.
Consider `CCCOc1ccc(COC(=O)N[C@H]2CNC2=O)cc1`, for which the solubility kinetic at 24 h in [3] is > 250 µM. Also, the half-life in series [4] is 31 min; in series [5], > 120 min; in series [7], 11 min; in [8], < 5 min. The inhibition in series [6] was < 10%. The same compound came in with an IC50 on Acid ceramidase of 2410 nM.
`O=C(N[C@H]1CNC1=O)OCCCC1CCCCC1` had an IC50 in series [2] of 44 nM.
Turning to `O=C(N[C@H]1CNC1=O)OCc1ccc2c(c1)CCC2`, the IC50 in [2] is 130 nM.
Same read-out and setting: for `O=C(N[C@H]1CNC1=O)OCCCCc1ccccc1` the value was 1110 nM.
For the compound `O=C(N[C@H]1CNC1=O)OCc1ccc(C2CCCCC2)cc1`, the solubility kinetic at 24 h in series [3] was found to be 51 µM (≈ 15.4 µg/mL). Also, the half-life was 57 min in [4], 104 min in [5], 5 min in series [7] and < 5 min in series [8]. For the same compound, the inhibition in series [6] was < 10%. Besides, the Ratio IC50 in the series listed under Homo sapiens was determined as 125. This compound also registered an IC50 at Acid ceramidase of 1510 nM.
